Assay results as given in ChEMBL document CHEMBL1132487, “Structure-activity studies of cerulenin analogues as protein palmitoylation inhibitors” (J Med Chem, 1999).

Legend:
T-24 = assay: Inhibition of human T24 cell proliferation; assay type: functional, cell-based
Procedure, shortened: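 T24 human bladder carcinoma cells (H-[Val12]-ras overexpressing) in RPMI-1640 with 10% FBS, seeded at 10% confluency, allowed 24 h attachment, then exposed to varying concentrations up to 50 μg/mL for 72 h. Surviving cells measured by sulforhodamine B staining (MTS also used). IC50 vs untreated controls, mean ± SEM of at least three experiments.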

Homo sapiens [1] = species: Homo sapiens; assay: Inhibition of p21 palmitoylation at a concentration of 10(ug/ml); assay type: functional
Procedure, shortened: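 T24 cells seeded at ~25% confluency and attached overnight, treated 4 h with compound at 10 μg/mL, then labelled 2 h with [3H]palmitate (100–200 μCi/mL). Lysates in PBS-TDS, protein-normalized (100–300 μg), immunoprecipitated with Y13-259 anti-Ras antibody and Protein G agarose. Pellet radioactivity counted by scintillation. Percent inhibition vs untreated controls, one or two experiments.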

[2] = biological target: Fatty acid synthase (Homo sapiens) (UniProt P49327); assay: Inhibition of fatty acid synthase at a concentration of 150 (uM)
Procedure, shortened: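 Fatty acid synthase partially purified from HL-60 human promyelocytic leukemia cells. Lysate incubated with compound (150 μM), then activity read as rate of NADPH oxidation in presence of acetyl-CoA and malonyl-CoA. Percent inhibition reported as mean ± SEM, at least two experiments.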

Homo sapiens [3] = species: Homo sapiens; assay: The compound was tested for the inhibition of p21 palmitoylation at a concentration of 5(ug/mL); assay type: functional
Procedure, shortened: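 T24 human bladder carcinoma cells seeded at ~25% confluency in 60 mm dishes, attached overnight; treated 4 h with 5 μg/mL compound, then 2 h [³H]palmitate (100–200 μCi/mL). Lysed in PBS-TDS, protein-normalized (100–300 μg), immunoprecipitated with Y13-259 anti-Ras plus Protein G agarose, washed; pellet radioactivity counted. Percent inhibition of p21 palmitoylation vs untreated controls; six experiments, mean ± SEM.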

Chain of Fatty acid synthase (Homo sapiens) (P49327 whole entry, looked up): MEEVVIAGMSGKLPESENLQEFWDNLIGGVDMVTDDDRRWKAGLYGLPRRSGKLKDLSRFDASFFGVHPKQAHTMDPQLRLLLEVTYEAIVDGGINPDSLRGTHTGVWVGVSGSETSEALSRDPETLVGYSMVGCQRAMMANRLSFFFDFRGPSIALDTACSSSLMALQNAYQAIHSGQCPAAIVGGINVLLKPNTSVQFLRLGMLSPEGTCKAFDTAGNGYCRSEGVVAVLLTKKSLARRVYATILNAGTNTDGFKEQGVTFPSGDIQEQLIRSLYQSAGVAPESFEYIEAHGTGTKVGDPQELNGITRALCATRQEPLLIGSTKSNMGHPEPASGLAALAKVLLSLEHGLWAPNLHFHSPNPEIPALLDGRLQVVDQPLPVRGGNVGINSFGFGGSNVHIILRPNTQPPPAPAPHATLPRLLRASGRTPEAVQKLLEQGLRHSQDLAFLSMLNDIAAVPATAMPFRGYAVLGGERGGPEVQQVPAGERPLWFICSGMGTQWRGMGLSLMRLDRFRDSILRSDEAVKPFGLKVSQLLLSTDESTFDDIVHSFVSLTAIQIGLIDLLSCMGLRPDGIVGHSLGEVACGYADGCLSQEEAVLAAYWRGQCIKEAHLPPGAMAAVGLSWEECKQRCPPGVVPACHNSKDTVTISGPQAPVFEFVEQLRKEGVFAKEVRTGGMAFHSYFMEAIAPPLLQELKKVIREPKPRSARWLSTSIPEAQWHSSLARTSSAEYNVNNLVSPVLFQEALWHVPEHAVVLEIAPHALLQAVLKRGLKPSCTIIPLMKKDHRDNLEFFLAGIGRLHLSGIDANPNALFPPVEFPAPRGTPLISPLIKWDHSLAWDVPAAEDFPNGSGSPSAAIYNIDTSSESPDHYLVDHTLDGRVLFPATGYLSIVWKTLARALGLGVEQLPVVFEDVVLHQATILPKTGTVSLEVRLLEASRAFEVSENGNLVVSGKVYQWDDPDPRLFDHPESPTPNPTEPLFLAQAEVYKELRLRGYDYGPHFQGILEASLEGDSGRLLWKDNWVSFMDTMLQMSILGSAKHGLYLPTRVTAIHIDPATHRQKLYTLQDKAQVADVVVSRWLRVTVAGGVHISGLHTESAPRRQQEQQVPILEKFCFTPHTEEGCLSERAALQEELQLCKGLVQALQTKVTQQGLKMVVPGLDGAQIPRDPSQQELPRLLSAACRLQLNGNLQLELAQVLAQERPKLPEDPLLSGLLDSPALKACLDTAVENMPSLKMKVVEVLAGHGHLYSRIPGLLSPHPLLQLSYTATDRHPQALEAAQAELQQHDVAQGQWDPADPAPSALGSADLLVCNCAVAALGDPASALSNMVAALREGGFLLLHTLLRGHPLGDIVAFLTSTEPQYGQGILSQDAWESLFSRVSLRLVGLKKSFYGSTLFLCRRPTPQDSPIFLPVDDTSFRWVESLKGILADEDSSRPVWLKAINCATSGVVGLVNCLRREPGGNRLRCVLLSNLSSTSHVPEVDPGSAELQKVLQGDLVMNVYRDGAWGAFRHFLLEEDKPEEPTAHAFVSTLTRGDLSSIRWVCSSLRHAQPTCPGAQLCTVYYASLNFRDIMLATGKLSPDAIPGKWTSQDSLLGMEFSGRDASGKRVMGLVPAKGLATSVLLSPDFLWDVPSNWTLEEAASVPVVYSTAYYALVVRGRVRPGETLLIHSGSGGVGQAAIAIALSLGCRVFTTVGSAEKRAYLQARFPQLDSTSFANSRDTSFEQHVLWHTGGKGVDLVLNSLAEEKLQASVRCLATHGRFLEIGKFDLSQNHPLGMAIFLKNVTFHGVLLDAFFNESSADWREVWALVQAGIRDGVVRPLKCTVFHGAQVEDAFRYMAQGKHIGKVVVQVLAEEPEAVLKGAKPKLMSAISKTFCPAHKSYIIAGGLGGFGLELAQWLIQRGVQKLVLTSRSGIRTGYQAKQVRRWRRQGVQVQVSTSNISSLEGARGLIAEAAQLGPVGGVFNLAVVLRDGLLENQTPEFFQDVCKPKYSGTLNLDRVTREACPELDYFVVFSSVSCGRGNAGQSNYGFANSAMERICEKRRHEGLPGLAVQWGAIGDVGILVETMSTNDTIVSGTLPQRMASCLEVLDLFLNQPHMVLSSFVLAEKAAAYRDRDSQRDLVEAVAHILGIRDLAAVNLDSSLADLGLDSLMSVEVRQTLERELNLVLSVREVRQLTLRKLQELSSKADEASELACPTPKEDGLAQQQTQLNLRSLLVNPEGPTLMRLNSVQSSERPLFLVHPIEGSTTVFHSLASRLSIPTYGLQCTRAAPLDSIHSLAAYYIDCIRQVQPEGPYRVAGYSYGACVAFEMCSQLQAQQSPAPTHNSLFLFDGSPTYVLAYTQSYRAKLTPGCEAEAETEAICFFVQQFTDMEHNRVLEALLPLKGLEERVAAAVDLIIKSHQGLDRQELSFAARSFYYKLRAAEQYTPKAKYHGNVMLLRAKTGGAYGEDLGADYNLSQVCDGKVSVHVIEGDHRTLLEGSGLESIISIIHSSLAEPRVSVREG

| Structure (SMILES) | IC50 (T-24) | inhibition (Homo sapiens [1]) | inhibition [2] | inhibition (Homo sapiens [3]) |
| --- | --- | --- | --- | --- |
| CCCCCCCCCCCCCC(O)[C@H]1O[C@H]1C(=O)N(C)C (some centres undefined) | 69 µM | 16% | 5% |  |
| CCCCCCCCC(=O)[C@H]1O[C@H]1C(N)=O | 27 µM | 42% | 74% |  |
| CCCCCCCCCCCCCCCCCC(=O)[C@H]1O[C@H]1C(=O)N(C)C | 34 µM | 21% | 0% |  |
| CCCCCCCCCCCC(=O)[C@H]1O[C@H]1C(N)=O | 20 µM | 40% | 44% |  |
| CCCCCCCCCCCC1OC(=O)[C@@H]2O[C@H]12 (some centres undefined) | > 200 µM | 19% | 4% |  |
| CCCCCCCCCC(=O)[C@H]1O[C@H]1C(N)=O | 7 µM | 63% | 92% |  |
| CCCCCCCCCCCCCCCC(=O)[C@H]1O[C@H]1C(N)=O | 12 µM | 67% | 2% |  |
| CCCCCCCCCCCCCCCC(O)[C@H]1O[C@H]1C(=O)N(C)C (some centres undefined) | 62 µM | 0% | 0% |  |
| CCCCCCCCCCCCCC(O)[C@H]1O[C@H]1C(N)=O (some centres undefined) | 110 µM | 34% | 3% |  |
| CCCCCCCCCCCCCCCCCC(=O)[C@H]1O[C@H]1C(N)=O | 17 µM | 28% | 0% |  |
| CCCCCCCCC1OC(=O)[C@@H]2O[C@H]12 (some centres undefined) | > 240 µM | 32% | 75% |  |
| CCCCCCCCC(O)[C@H]1O[C@H]1C(=O)N(C)C (some centres undefined) | > 190 µM | 9% | 0% |  |
| CCCCCCCCCCCCCCCC(O)[C@H]1O[C@H]1C(N)=O (some centres undefined) | 190 µM | 40% | 10% |  |
| CCCCCCCCCCCC(O)[C@H]1O[C@H]1C(N)=O (some centres undefined) | 130 µM | 29% | 6% |  |
| CCCCCCCCCCCC(O)[C@H]1O[C@H]1C(=O)N(C)C (some centres undefined) | 95 µM | 0% | 9% |  |
| CCCCCCCCCCCCCCCCCC1OC(=O)[C@@H]2O[C@H]12 (some centres undefined) | > 150 µM | 45% | 5% |  |
| CCCCCCCCCCCCCCCCCC(O)[C@H]1O[C@H]1C(N)=O (some centres undefined) | > 140 µM | 3% | 0% |  |

| Structure (SMILES) | IC50 (T-24) | inhibition (Homo sapiens [1]) | inhibition [2] | inhibition (Homo sapiens [3]) |
| --- | --- | --- | --- | --- |
| C/C=C/C/C=C/CCC(=O)[C@H]1O[C@H]1C(N)=O [CERULENIN] | 17 µM |  | 96% | 48% |
| CCCCCCCCC(=O)[C@H]1O[C@H]1C(=O)N(C)C | 140 µM | 0% | 1% |  |
| CCCCCCCCCC1OC(=O)[C@@H]2O[C@H]12 (some centres undefined) | > 220 µM | 33% | 40% |  |
| CCCCCCCCC(O)[C@H]1O[C@H]1C(N)=O (some centres undefined) | > 220 µM | 16% | 4% |  |
| CCCCCCCCCCCCCCCC1OC(=O)[C@@H]2O[C@H]12 (some centres undefined) | 140 µM | 35% | 0% |  |
| CCCCCCCCCCCCCC1OC(=O)[C@@H]2O[C@H]12 (some centres undefined) | > 180 µM | 2% | 0% |  |
| CCCCCCCCCC(O)[C@H]1O[C@H]1C(=O)N(C)C (some centres undefined) | 220 µM | 0% | 0% |  |
| CN(C)C(=O)[C@H]1O[C@H]1C(=O)c1ccccc1 | 29 µM | 59% | 3% |  |
| NC(=O)[C@H]1O[C@H]1C(=O)c1ccccc1 | 15 µM | 22% | 85% |  |
| CCCCCCCCCCCCCC(=O)[C@H]1O[C@H]1C(=O)N(C)C | 40 µM | 0% | 2% |  |
| CCCCCCCCCC(=O)[C@H]1O[C@H]1C(=O)N(C)C | 77 µM | 17% | 2% |  |
| CCCCCCCCCCCCCCCCCC(O)[C@H]1O[C@H]1C(=O)N(C)C (some centres undefined) | 52 µM | 0% | 3% |  |
| CCCCCCCCCCCC(=O)[C@H]1O[C@H]1C(=O)N(C)C | 49 µM | 10% | 5% |  |
| CCCCCCCCCCCCCC(=O)[C@H]1O[C@H]1C(N)=O | 13 µM | 47% | 0% |  |
| CCCCCCCCCCCCCCCC(=O)[C@H]1O[C@H]1C(=O)N(C)C | 40 µM | 31% | 0% |  |
| CCCCCCCCCC(O)[C@H]1O[C@H]1C(N)=O (some centres undefined) | > 200 µM | 27% | 5% |  |
